Compounds with a hit are over-represented: about 1.3% of the library has one in this group of screens.
Xi reactivation: X-chromosome reactivation activator; XiGFP mouse fibroblasts, % GFP-positive cells imaging, 3 d; cells co-treated with 5-aza-dC sensitizer; scaled so ellipticine positive control = 100%; activation, % at 7.58 µM; actives 0.055% (n = 360,000);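 active = mean normalized replicate activation at least 10% and every replicate at or above 10%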;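 note: 0% = median of on-plate neutral control wells and 100% = ellipticine 6 µM median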
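System: SV40-immortalized XiGFP fibroblast cells, line 68-5-11 / Incubation: 3-day compound exposure, then 15 min fixation at room temperature / Compound: single concentration per compound, delivered by pin transfer / Buffer or medium: DMEM plus 5-aza-dC sensitizer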
TPT1 inh: inhibitors of Candida albicans tRNA 2'-phosphotransferase TPT1; recombinant caTPT1, FP RNA substrate dephosphorylation; inhibition, % at 5 µM; actives 0.81% (n = 300,000);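 active = inhibition above the mean of all tested compounds plus 3 SD, set per screening campaign, cut at about 24% in these data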;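 note: plate controls were DMSO alone for no effect and ferristatin control at 100 nM for full effect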
Rpn11 block: Rpn11 (human) deubiquitinase inhibition | AID 588493 | O00487 | actives 0.59% (n = 360,000) | inhibition, % at 20 µM | human 26S proteasome, Ub4-pepOG fluorescence polarization; 20S core pre-blocked with epoxomicin;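 active = inhibition at 20 µM, scaled to each plate's controls, above about 33%, limit read from the data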
CSN deneddyl inh: blocks human CSN-mediated cullin deneddylation | Q92905 | Purified CSN, SCF-Nedd8-OG deneddylation, fluorescence polarization | inhibition, % at 12.5 µM | actives 0.38% (n = 360,000) | AID 651999;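 active = pattern-corrected inhibition above about 35%, with an unprinted fluorescence ratio check between 0.5 and 1.5, limit read from the data, passing the limit was not always enough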;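 note: 0% = enzyme with substrate and 100% = substrate without enzyme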
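Schedule: reaction 90 min, room temperature / Assay system: HEK293T-derived human Csn5 enzyme / Input: Csn5 at 0.24 nM final / Measure: inhibition of Csn5 cleavage, % / Control set: substrate-only high control, full reaction low control / Technique: fluorescence polarization of the substrate / Buffer or medium: Tris/NaCl/DTT buffer, pH 7.5 / Reagent: SCFSkp2-Nedd8OG substrate at 10 nM final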
HNF4A DNA FP: change in binding of human HNF4 alpha to DNA. AID 1224865. actives 0.3% (n = 360,000). P41235. HNF4a-FITC DNA binding, fluorescence polarization, 1 h. activity change, % at 10 µM; in the data active = activity change above about 30%, passing the limit was not always enough
aDG glyco act: increases alpha dystroglycan glycosylation. activation, % at 10 µM. actives 0.22% (n = 360,000). Pro5-aDG cells, alpha-DG glycosylation AlphaScreen (IIH6); 0% Pro5, 100% B10-LARGE cell signal;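 active = activation of at least 8% versus controls, or a plate z-score of at least 8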;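 note: Pro5 are CHO cells carrying HIG-tagged alpha-DG that lacks glycosylation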
Rpn11 confirm: confirmation of human proteasome Rpn11 inhibitors. shares compounds with Rpn11 block. purified human 26S proteasome, Ub4-pepOG fluorescence polarization; proteasome pretreated with epoxomicin. inhibition, % at 20 µM. actives 29% (n = 1,900). AID 602318
MMP-2 inh: blocks human MMP-2, flagging nonselective RPN11 hits | recombinant MMP-2, FRET peptide cleavage fluorescence | inhibition, % at 20 µM | actives 4% (n = 1,900) | shares compounds with Rpn11 block;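 note: human MMP-2 activated beforehand with APMA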
Target sequence (P08253 whole entry, looked up): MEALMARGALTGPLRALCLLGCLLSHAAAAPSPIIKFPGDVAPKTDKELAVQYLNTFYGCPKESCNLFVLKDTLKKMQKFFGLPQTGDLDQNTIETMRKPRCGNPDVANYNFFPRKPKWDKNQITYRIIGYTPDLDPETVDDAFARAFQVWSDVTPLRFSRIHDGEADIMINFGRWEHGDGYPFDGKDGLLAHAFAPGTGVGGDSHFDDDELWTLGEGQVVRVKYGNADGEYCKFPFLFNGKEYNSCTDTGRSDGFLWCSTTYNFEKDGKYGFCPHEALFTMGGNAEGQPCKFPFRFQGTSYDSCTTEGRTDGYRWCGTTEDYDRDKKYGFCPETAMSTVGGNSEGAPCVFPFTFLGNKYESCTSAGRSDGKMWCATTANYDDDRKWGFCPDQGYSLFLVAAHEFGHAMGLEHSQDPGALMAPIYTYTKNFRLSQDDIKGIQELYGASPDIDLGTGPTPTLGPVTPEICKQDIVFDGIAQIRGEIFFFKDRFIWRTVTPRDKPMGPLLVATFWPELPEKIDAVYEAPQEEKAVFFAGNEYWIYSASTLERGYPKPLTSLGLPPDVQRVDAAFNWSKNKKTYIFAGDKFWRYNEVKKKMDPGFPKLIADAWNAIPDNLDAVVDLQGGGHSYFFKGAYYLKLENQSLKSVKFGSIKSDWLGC
Thrombin FP: counter-screen for RPN11 inhibitors: inhibition of bovine thrombin. shares compounds with Rpn11 block. bovine thrombin cleavage of Ub4-pepOG, fluorescence polarization. inhibition, % at 20 µM. actives 13% (n = 1,900). AID 602333;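 active = mean inhibition at least 40% at 20 µM, or signal 3 deviations below plate average, so some actives read negative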;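 note: plate controls were thrombin with DMSO for no effect and buffer wells lacking thrombin for full effect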
* = called active by the depositor; x = no result shown; + = active, no number. Cut-off read from the data, not from the text of the source, unless noted: active = inhibition above about 40%; inactive = the rest.

SMILES	Xi reactivation	TPT1 inh	Rpn11 block	CSN deneddyl inh	HNF4A DNA FP	aDG glyco act	Rpn11 confirm	MMP-2 inh	Thrombin FP
O=C1NC(=O)/C(=C\c2ccccc2OCc2ccc([N+](=O)[O-])cc2)N1	0	-1	45*	3	1	2	-12	-27	-15
N#CC(C(=O)NCCc1ccccc1)c1nc2ccccc2nc1N1CCCCC1 (stereo unspecified)	x	0	102*	3	11	0	-81	-68	-79
N#CC(C(=O)NCc1ccccc1)c1nc2ccccc2nc1N1CCCC1 (stereo unspecified)	x	18	x	-82	27	0	x	x	x
COCC(=O)Nc1ccc2c(c1)[C@H]1C[C@H](CC(=O)N3CCc4ccccc4C3)O[C@H](CO)[C@H]1O2	0	x	x	x	x	x	x	x	x
COc1ccc(Cn2c(C)nc3c(c2=O)c2nc4ccccc4nc2n3Cc2ccco2)cc1	x	x	+	45*	-53	0	27	4	-1
COc1ccc(S(=O)(=O)N2CCN(Cc3ccc4c(c3)OCO4)CC2)cc1F	0	0	-2	-2	-2	0	x	x	x
Cc1ccc(N2CN(Cc3cccnc3)CNC2=S)c(C)c1	0	0	-2	3	-1	0	x	x	x
COc1ccc(Cc2c(-c3ccc(Cl)cc3)nc3c(C)cc(Br)cn23)c(C)c1	0	x	44*	9	13	0	28	23	21
Cc1ccc(C2CC(c3cccs3)=NN2C(=O)CCl)cc1 (stereo unspecified)	0	3	46*	16	15	0	8	-8	8
CCC(C)NC(=O)C1c2cc(OC)c(OC)cc2C(=O)N(C)C1c1cccs1 (stereo unspecified)	x	0	158*	2	13	0	-12	-25	-10
COc1ccc(C(C(=O)NC(C)(C)C)n2c(=O)c(-c3ccco3)nc3ccccc32)cc1 (stereo unspecified)	0	x	x	9	17	0	x	x	x
CCCNC(=O)C[C@H]1CC[C@H]2[C@@H](COc3ccc(NC(=O)Cc4cccs4)cc3C(=O)N2C)O1	0	x	x	x	x	x	x	x	x
CCCNC(=O)C[C@@H]1CC[C@@H]2[C@H](COC[C@H](O)CN2C(=O)Nc2cccc(Cl)c2)O1	0	x	x	x	x	x	x	x	x
Cc1ccc(O)c(C(=O)c2cc(C#N)c(=O)n(C(C)c3ccccc3)c2)c1 (stereo unspecified)	0	3	6	1	-1	0	x	x	x
O=C(O)c1cc(-c2ccc(/C=N/Nc3ccc([N+](=O)[O-])cn3)o2)ccc1Cl	0	x	76*	10	3	0	1	-15	22
CCOC(=O)/C(C#N)=N/Nc1ccccc1OC	0	9	40*	-1	1	0	-7	-20	-11
Cc1ccc(O)c(C(=O)c2cnn(C(=O)COc3ccc(Cl)cc3)c2)c1	0	1	77*	-3	-1	0	1	-28	-11
CCCOc1ccc(-c2nnn(CC(=O)c3c[nH]c4ccccc34)n2)cc1	x	16	50*	16	11	0	34	-43	-19
Cc1nn(-c2ccccc2)c(Cl)c1/C=C1\C(=O)N(C)C(=S)N1C	0	3	1	12	1	0	x	x	x
CC(=O)N(C)C[C@@H]1Oc2cc(C#Cc3ccccn3)ccc2S(=O)(=O)N([C@@H](C)CO)C[C@H]1C	0	x	x	x	x	x	x	x	x
CCN1CCc2c(sc(NC(=O)CN3C(=O)c4ccccc4C3=O)c2C(N)=O)C1	0	1	5	3	0	0	x	x	x
COC(=O)c1ccc(/C=N/OCC(=O)NCCc2ccc(OC)c(OC)c2)cc1	0	-2	33*	-14	2	0	2	-6	-13
Cc1ccc2c(CSc3nnc4ccccn34)cc(=O)oc2c1C	0	4	-3	2	0	0	x	x	x
COc1ccc(CCNC(=O)CC(=O)N/N=C/c2ccc(C(=O)O)cc2)cc1OC	0	2	4	0	1	0	x	x	x
Cn1c(C(=O)NCCN2CCCCCC2)cc2c(=O)n(C)c3ccccc3c21	0	-2	84*	14	20	0	4	-32	-7
SMILES	Xi reactivation	TPT1 inh	Rpn11 block	CSN deneddyl inh	HNF4A DNA FP	aDG glyco act	Rpn11 confirm	MMP-2 inh	Thrombin FP
O=S(=O)(Nc1ccon1)c1ccc(Br)s1	0	1	52*	2	39*	0	13	-28	2
Cc1ccc(SCCc2cc[n+](CC(=O)c3ccccc3)cc2)cc1	0	2	38*	14	1	0	2	-7	-9
COc1ccc(S(=O)(=O)Nc2ccc3c(c2)C(=O)N([C@@H](C)CO)C[C@H](C)[C@@H](CN(C)C(=O)Cc2ccccc2)OCCCC[C@H](C)O3)cc1	0	x	x	x	x	x	x	x	x
C=C(C)CSc1nc2sc3c(c2c(=O)n1C1CCCCC1)CCN(C)C3	0	19	60*	2	15	0	18	-22	6
CCOc1ccc(NC(=O)c2ccc(NC(=O)c3cn4c5c(c(N6CCN(C)CC6)c(F)cc5c3=O)OCC4C)cc2)cc1 (stereo unspecified)	0	-1	46*	1	10	0	-2	-11	0
CCCn1c(NC(=O)C2COc3ccccc3O2)nc2ccccc21 (stereo unspecified)	x	-6	104*	0	-7	1	5	-2	7
CCCC#Cc1ccc2c(c1)O[C@@H](CN(C)C(=O)Nc1ccccc1F)[C@@H](C)CN([C@@H](C)CO)S2(=O)=O	-1	x	x	x	x	x	x	x	x
COc1cc(/C=C(\CCC(=O)O)c2nc3ccccc3s2)ccc1OCC(=O)Nc1c(Cl)cccc1Cl	0	x	73*	7	-27	0	27	-1	1
COc1ccc(OCCSc2nnc(CCNC(=O)c3ccc(Cl)c(Cl)c3)n2C)cc1	x	-4	-61	4	-6	0	x	x	x
COC(=O)C[C@H]1CC[C@H]2[C@@H](COc3ccc(NS(=O)(=O)c4cccc(F)c4)cc3C(=O)N2C)O1	0	x	x	x	x	x	x	x	x
C/C(C/C(C)=C1/SC(=S)NC1=O)=C1\SC(=S)NC1=O	0	x	76*	35	-15	0	41*	16	-61
CN1/C(=C\C(=S)NC(=O)c2cccc(Br)c2)C(C)(C)c2ccccc21	0	4	48*	22	19	2	25	22	9
